From ChEMBL document CHEMBL5214901 (J Med Chem, 2021) come the findings set out here.

Calls of active or inactive are those of the source. The calls are words filed in the database; no cut-off is given here.

The target in one test is Integrin alpha-V/beta-6 (Homo sapiens, UniProt P06756+P18564). As to the kind of experiment: Inhibition of human recombinant integrin alphavbeta6 incubated for 1 hr by ELISA assay. The class given is protein-complex assay.
Test [1] relates to Human alphaherpesvirus 1. The test can be described thus: Antiviral activity against HSV-1 K26GFP infected in J cells expressing nectin1 plus alphavbeta6 integrin at 700 uM incubated for 48 hrs followed by viral infection measured after 16 hrs by fluorescent microscopy. Particulars: time 64.0 hrs. The class given is functional, organism-based. In a few lines:
(§1)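 J cells were transfected with nectin1 (75 ng DNA/24 well) plus αv+β6, αv+β8, or both integrin plasmids (300 ng each). Total DNA was made up to 675 ng with Erb-2 plasmid. At 48 h, cells got 700 μM peptide for 1 h at 37 °C, then K26GFP at 1 PFU/cell for 90 min with peptide. Acid wash (pH 3), then 16 h without peptide. EGFP was read by fluorescence microscopy and flow cytometry MFI (≥10 000 events); triplicates ± SD.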

The subject of test [2] is Human alphaherpesvirus 1. The test can be described thus: Antiviral activity against HSV-1 K26GFP infected in J cells expressing nectin1 plus alphavbeta8 integrin at 700 uM incubated for 48 hrs followed by viral infection measured after 16 hrs by fluorescent microscopy. Particulars: time 64.0 hrs. Type of test: functional, organism-based. In a few lines: as §1
The subject of test [3] is Human alphaherpesvirus 1. The test can be described thus: Antiviral activity against HSV-1 R8102 infected in HEK293T cells assessed as inhibition of viral replication using ONPG as substrate incubated for 1 hrs followed by viral infection measured after 90 mins by microplate reader analysis. The class given is functional, organism-based. The note with it: dose <= 1000.0 µM, DDE = dose-dependent effect. The essentials:
(§2)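 Peptides were dissolved at 10 mM (stock) in serum-free DMEM and neutralized with Tris-HCl. 293T cells (low endogenous αvβ6/αvβ8) were pretreated with increasing peptide concentrations for 1 h at 37 °C. Cells were then infected with lacZ-reporter R8102 at MOI 5 PFU/cell for 90 min at 37 °C with peptide. After rinsing, cells were incubated 8 h without peptide. Infection was read as β-galactosidase activity with ONPG; triplicate, SD.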

Test [4] relates to Human alphaherpesvirus 1. As to the kind of experiment: Antiviral activity against HSV-1 K26GFP infected in J cells expressing nectin1 plus alphavbeta6/alphavbeta8 integrin assessed as alphavbeta6/alphavbeta8 receptor internalization at 700 uM incubated for 1 hrs followed by viral infection by flow cytometry assay. Type of test: functional, organism-based. The essentials: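 Transfected J cells expressed nectin1 plus both αvβ6 and αvβ8 (48 h post-transfection) and were treated with 700 μM peptide for 1 h at 37 °C. Surface β6 and β8 were stained for 1 h at 4 °C with APC-conjugated mAbs outside the RGD-binding site. Nectin1 was stained with R1.302 plus APC secondary. Read-out was flow cytometry APC MFI of gated cells, ≥10 000 events; triplicates ± SD.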
(Flow cytometry measures light scatter and fluorescence of single cells or particles in a stream.)

Test [5] relates to Human alphaherpesvirus 1. As to the kind of experiment: Antiviral activity against HSV-1 K26GFP infected in J cells expressing nectin1 plus alphavbeta6/alphavbeta8 integrin at 700 uM incubated for 48 hrs followed by viral infection measured after 16 hrs by fluorescent microscopy. The class given is functional, organism-based. The note with it: time 64.0 hrs. In a few lines:
as §1

The test system of test [6] is Human alphaherpesvirus 1. The test can be described thus: Inhibition of HSV-1 soluble gH binding to alphavbeta6/alphavbeta8 integrin expressed in […] J cells at 700 uM incubated for 1 hr by flow cytometry assay. The class given is cell-based. The essentials:
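J cells were transfected with nectin1 plus αvβ6 and αvβ8 and, 48 h later, exposed to 700 μM peptide for 1 h at 37 °C. They were then incubated for 1 h at 4 °C with 2 μM One-STrEP-tagged soluble gH in DMEM/5% FBS/30 mM HEPES. Soluble gB served as the control protein. Binding was detected with PE-Strep-Tactin (1 h, 4 °C) as flow cytometry MFI (≥10 000 events); triplicates ± SD.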

The test system of test [7] is Human alphaherpesvirus 1. As to the kind of experiment: Antiviral activity against HSV-1 R8102 infected in HEK293T cells assessed as inhibition of viral replication at 500 to 1000 uM using ONPG as substrate incubated for 1 hrs followed by viral infection measured after 90 mins by microplate reader analysis relative to control. The note with it: dose 500-1000 µM. More on the design: scale not given: the % may be the effect or the level left. The class given is functional. The essentials:
as §2

Sequence of Integrin alpha-V/beta-6 (P06756 31-889 limits assumed): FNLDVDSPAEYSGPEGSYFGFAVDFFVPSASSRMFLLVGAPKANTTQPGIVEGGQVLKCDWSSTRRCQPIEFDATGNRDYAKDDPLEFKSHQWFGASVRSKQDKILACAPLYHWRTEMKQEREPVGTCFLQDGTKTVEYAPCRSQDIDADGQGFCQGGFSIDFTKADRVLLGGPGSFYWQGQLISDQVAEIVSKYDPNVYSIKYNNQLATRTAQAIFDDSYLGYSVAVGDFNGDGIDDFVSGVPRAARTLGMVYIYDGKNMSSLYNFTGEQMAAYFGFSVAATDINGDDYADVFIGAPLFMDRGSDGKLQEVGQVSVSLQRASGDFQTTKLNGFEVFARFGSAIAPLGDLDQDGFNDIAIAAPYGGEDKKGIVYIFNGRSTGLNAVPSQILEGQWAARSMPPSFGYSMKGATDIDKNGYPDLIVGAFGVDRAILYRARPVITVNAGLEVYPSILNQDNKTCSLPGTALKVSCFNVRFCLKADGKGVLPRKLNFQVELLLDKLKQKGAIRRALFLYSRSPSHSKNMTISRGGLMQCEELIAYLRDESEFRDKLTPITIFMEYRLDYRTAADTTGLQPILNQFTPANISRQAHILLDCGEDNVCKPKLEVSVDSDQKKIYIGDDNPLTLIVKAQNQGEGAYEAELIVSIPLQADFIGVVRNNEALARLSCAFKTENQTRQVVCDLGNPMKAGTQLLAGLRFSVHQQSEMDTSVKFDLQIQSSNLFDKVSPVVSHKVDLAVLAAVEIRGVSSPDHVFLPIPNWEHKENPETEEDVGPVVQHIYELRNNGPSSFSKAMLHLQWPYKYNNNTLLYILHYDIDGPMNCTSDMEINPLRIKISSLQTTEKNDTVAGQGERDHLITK
Sequence of Integrin alpha-V/beta-6 (P06756 891-1048 limits assumed): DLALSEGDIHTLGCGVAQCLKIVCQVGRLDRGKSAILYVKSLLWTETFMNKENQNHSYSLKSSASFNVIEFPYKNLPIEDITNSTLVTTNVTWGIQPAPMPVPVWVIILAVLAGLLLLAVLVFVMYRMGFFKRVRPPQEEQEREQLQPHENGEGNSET
Sequence of Integrin alpha-V/beta-6 (P18564 22-788 limits assumed): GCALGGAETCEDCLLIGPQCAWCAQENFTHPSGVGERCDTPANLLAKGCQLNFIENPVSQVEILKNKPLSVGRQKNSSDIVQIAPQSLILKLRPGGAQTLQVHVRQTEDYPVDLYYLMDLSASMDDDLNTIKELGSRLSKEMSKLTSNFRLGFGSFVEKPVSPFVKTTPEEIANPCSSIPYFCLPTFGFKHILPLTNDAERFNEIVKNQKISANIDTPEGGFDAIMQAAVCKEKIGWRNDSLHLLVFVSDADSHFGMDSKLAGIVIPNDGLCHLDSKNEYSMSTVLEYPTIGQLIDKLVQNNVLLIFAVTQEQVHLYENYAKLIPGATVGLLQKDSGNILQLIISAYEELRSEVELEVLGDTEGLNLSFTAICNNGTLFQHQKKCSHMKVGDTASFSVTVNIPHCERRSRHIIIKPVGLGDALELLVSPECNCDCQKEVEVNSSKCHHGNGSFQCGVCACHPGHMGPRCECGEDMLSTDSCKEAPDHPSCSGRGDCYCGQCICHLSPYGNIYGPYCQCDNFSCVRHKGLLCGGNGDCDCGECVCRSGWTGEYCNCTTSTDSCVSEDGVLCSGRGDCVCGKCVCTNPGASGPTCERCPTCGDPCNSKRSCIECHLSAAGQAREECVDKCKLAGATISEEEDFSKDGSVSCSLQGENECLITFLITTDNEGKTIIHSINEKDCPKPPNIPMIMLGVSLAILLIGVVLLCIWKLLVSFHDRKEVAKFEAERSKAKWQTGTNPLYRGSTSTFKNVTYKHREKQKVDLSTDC

By IC50 is commonly meant the concentration needed to halve the response being measured. For `CN1C(=O)CNC(=O)[C@H](CCCNC(=N)N)NC(=O)CC[C@@H](C(N)=O)NC(=O)[C@H](C2CCCCC2)NC(=O)[C@@H]1CC(=O)O`, the concentration for half-maximal inhibition (IC50) at Integrin alpha-V/beta-6 was above 5 µM.
With `CN1C(=O)[C@H](C2CCCCC2)NC(=O)[C@H](CC(=O)O)NC(=O)CNC(=O)[C@H](CCCNC(=N)N)NC(=O)CC[C@H]1C(N)=O`, the result in the test on Human alphaherpesvirus 1 [1], in the test on Human alphaherpesvirus 1 [2], in the test with Human alphaherpesvirus 1 [4] and with Human alphaherpesvirus 1 [5] was Active. Further, the Activity result with Human alphaherpesvirus 1 [3] was “Dde”; with Human alphaherpesvirus 1 [7], 70%. In the test on Human alphaherpesvirus 1 [6], the inhibition result is “Active”.
On to `CC(C)C[C@H](NC(=O)[C@H](CO)NC(=O)[C@H](CC(=O)O)NC(=O)[C@H](CC(C)C)NC(=O)[C@H](CC(=O)O)NC(=O)[C@@H](NC(=O)[C@@H](N)CCCNC(=N)N)[C@@H](C)O)C(=O)N[C@@H](CCCNC(=N)N)C(=O)N[C@H](C(=O)O)[C@@H](C)O`, for which, on Integrin alpha-V/beta-6, the 50% inhibitory concentration (IC50) worked out at 0.038 µM.
As for `N=C(N)NCCC[C@@H]1NC(=O)CC[C@@H](C(N)=O)NC(=O)[C@H](C2CCCCC2)NC(=O)[C@H](CC(=O)O)NC(=O)CNC1=O`, in the test on Human alphaherpesvirus 1 [1], the result was Active. Besides, the Activity result with Human alphaherpesvirus 1 [3] is “Dde”.
